Assay results from ChEMBL document CHEMBL4041520, “Novel pyrimidine-2,4-dione-1,2,3-triazole and furo[2,3-d]pyrimidine-2-one-1,2,3-triazole hybrids as potential anti-cancer agents: Synthesis, computational and X-ray analysis and biological evaluation” (Eur J Med Chem, 2017).
Active and inactive are the calls of the source. No cut-off for these calls is given here.

Columns and labels:
CFPAC-1 = experiment: Antiproliferative activity against human CFPAC-1 cells after 72 hrs by MTT assay; type: functional, cell-based; conditions: CFPAC-1, 72 h
Outline: (§1)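 Monolayers grown in DMEM with 10% FBS and 2 mM L-glutamine at 37 °C, 5% CO2. Cells seeded at 5000 per well on day 0. Compounds added in five 10-fold dilutions (0.01–100 µM), DMSO ≤0.1%, for 72 h. MTT absorbance converted to percentage growth versus untreated wells. IC50 by linear regression of the dose-response curve; highest concentration reported when not reached. Quadruplicate points, three experiments.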

A549 = experiment: Antiproliferative activity against human A549 cells after 72 hrs by MTT assay; type: functional, cell-based; conditions: A549, 72 h; outline: as §1
[1] = Mitochondrial toxicity in human HepG2 cells grown in presence of galactose; type: cell-based
Outline: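 HepG2 kept for more than 5 passages in glucose-free DMEM with 10 mM galactose, 2 mM glutamine, 5 mM HEPES, 10% FBS and 1 mM sodium pyruvate.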

HeLa [2] = experiment: Induction of apoptosis in human HeLa cells assessed as late apoptotic cells at 2 times antiproliferative IC50 after 48 hrs by Annexin-V FITC/propidium iodide staining based fluorescence microscopic method (reference value: 2.3%); type: functional
Outline: (§2)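 Cells seeded in 8-well chamber slides and exposed to compound at 2× IC50 for 48 h. After washing in incubation buffer, Annexin-V-FITC labelling for 15 min at room temperature. Cells fixed with 20% glycerol; PI used as nuclear stain. Scored by fluorescence microscopy as viable (PI-/AnnV-), early apoptotic (PI-/AnnV+), late apoptotic/primary necrotic (PI+/AnnV+) or secondary necrotic (PI+) percentages.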

HeLa [3] = experiment: Induction of apoptosis in human HeLa cells assessed as viable cells at 2 times antiproliferative IC50 after 48 hrs by Annexin-V FITC/propidium iodide staining based fluorescence microscopic method (reference value: 75%); type: functional; outline: as §2
[4] = target: Wee1-like protein kinase (Homo sapiens) (UniProt P30291); experiment: Inhibition of Wee-1 kinase in human HeLa cells assessed as downregulation of ASAH at 2 times antiproliferative IC50 after 48 hrs by Western blot method; type: cell-based
Outline: (§3)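 Cells seeded at 200000 per well and treated at 2× IC50 for 48 h. Lysed in RIPA buffer with protease inhibitors. 50 µg protein run on 12% Tris-glycine gels and transferred to PVDF. Blocked in 4% BSA/TBST, probed overnight at 4 °C with anti-p-SK1, ASAH1 or p-Wee1, then HRP secondary. Chemiluminescent detection; densitometry normalized to alpha-tubulin. Two independent experiments, mean ± SD.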

NIH3T3 = experiment: Antiproliferative activity against mouse NIH/3T3 cells after 72 hrs by MTT assay; type: cell-based; conditions: NIH3T3, 72 h; outline: as §1
HeLa [5] = experiment: Induction of apoptosis in human HeLa cells assessed as secondary necrotic cells at 2 times antiproliferative IC50 after 48 hrs by Annexin-V FITC/propidium iodide staining based fluorescence microscopic method (reference value: 2.3%); type: functional; outline: as §2
[6] = target: Wee1-like protein kinase (Homo sapiens) (UniProt P30291); experiment: Inhibition of Wee-1 kinase in human HeLa cells assessed as reduction in SK1 phosphorylation at 2 times antiproliferative IC50 after 48 hrs by Western blot method; type: cell-based; outline: as §3
HeLa [7] = experiment: Induction of apoptosis in human HeLa cells assessed as early apoptotic cells at 2 times antiproliferative IC50 after 48 hrs by Annexin-V FITC/propidium iodide staining based fluorescence microscopic method (reference value: 20.4%); type: functional; outline: as §2
[8] = target: Wee1-like protein kinase (Homo sapiens) (UniProt P30291); experiment: Inhibition of Wee-1 kinase phosphorylation in human HeLa cells at 2 times antiproliferative IC50 after 48 hrs by Western blot method; type: cell-based; outline: as §3
HeLa [9] = experiment: Antiproliferative activity against human HeLa cells after 72 hrs by MTT assay; type: functional, cell-based; outline: as §1
HepG2 [10] = experiment: Antiproliferative activity against human HepG2 cells after 72 hrs by MTT assay; type: functional, cell-based; conditions: HepG2, 72 h; outline: as §1
[11] = Mitochondrial toxicity in human HepG2 cells grown in presence of glucose; type: cell-based
SW-620 = experiment: Antiproliferative activity against human SW620 cells after 72 hrs by MTT assay; type: functional, cell-based; conditions: SW-620, 72 h; outline: as §1
HepG2 [12] = experiment: Induction of apoptosis in human HepG2 cells assessed as early apoptotic cells at 2 times antiproliferative IC50 after 48 hrs by Annexin-V FITC/propidium iodide staining based fluorescence microscopic method (reference value: 0.6%); type: functional; outline: as §2
[13] = target: Wee1-like protein kinase (Homo sapiens) (UniProt P30291); experiment: Inhibition of Wee-1 kinase in human HepG2 cells assessed as downregulation of ASAH at 2 times antiproliferative IC50 after 48 hrs by Western blot method; type: cell-based; outline: as §3
HepG2 [14] = experiment: Induction of apoptosis in human HepG2 cells assessed as late apoptotic cells at 2 times antiproliferative IC50 after 48 hrs by Annexin-V FITC/propidium iodide staining based fluorescence microscopic method relative to control; type: functional; outline: as §2
[15] = target: Wee1-like protein kinase (Homo sapiens) (UniProt P30291); experiment: Inhibition of Wee-1 kinase phosphorylation in human HepG2 cells at 2 times antiproliferative IC50 after 48 hrs by Western blot method; type: cell-based; outline: as §3
HepG2 [16] = experiment: Induction of apoptosis in human HepG2 cells assessed as viable cells at 2 times antiproliferative IC50 after 48 hrs by Annexin-V FITC/propidium iodide staining based fluorescence microscopic method (reference value: 94.2%); type: functional; outline: as §2
[17] = target: Wee1-like protein kinase (Homo sapiens) (UniProt P30291); experiment: Inhibition of Wee-1 kinase in human HepG2 cells assessed as reduction in SK1 phosphorylation at 2 times antiproliferative IC50 after 48 hrs by Western blot method; type: cell-based; outline: as §3
HepG2 [18] = experiment: Induction of apoptosis in human HepG2 cells assessed as secondary necrotic cells at 2 times antiproliferative IC50 after 48 hrs by Annexin-V FITC/propidium iodide staining based fluorescence microscopic method (reference value: 5.2%); type: functional; outline: as §2

Chain of Wee1-like protein kinase (Homo sapiens) (P30291 whole entry, looked up): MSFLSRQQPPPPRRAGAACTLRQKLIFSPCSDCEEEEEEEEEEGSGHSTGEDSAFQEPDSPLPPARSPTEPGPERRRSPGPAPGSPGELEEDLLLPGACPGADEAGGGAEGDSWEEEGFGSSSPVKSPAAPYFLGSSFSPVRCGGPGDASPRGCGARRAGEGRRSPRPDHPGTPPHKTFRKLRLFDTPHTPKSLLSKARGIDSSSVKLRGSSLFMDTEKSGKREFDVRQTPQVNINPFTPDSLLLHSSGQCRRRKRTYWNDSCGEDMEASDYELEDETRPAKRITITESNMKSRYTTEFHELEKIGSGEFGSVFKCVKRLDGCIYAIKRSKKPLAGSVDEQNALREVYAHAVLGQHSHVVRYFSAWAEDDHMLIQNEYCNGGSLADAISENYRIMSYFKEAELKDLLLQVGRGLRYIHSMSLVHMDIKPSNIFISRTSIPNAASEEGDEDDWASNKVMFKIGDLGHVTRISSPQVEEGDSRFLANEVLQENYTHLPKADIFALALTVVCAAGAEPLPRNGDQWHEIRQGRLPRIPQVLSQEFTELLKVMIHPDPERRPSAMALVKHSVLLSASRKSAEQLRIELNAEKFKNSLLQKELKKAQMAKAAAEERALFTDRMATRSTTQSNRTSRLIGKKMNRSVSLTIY

IC50 (A549) | IC50 (HeLa [9]) | IC50 (HepG2 [10]) | IC50 (SW-620) | Structure (SMILES) | IC50 (CFPAC-1) | IC50 [1] | IC50 (NIH3T3) | IC50 [11] | also measured
5.33 µM | 1.64 µM | 7.11 µM | 7.86 µM | O=c1c(Br)cn(Cc2cn(-c3ccccc3F)nn2)c(=O)n1Cc1cn(-c2ccccc2F)nn1 | 4.53 µM | 4.67 µM | 0.59 µM | 7.11 µM | Activity (HeLa [2]): 1.8%; Activity (HeLa [3]): 71.3%; inhibition [4]: inactive; Activity (HeLa [5]): 3%; inhibition [6]: inactive; Activity (HeLa [7]): 23.9%; inhibition [8]: inactive
> 100 µM | 93.9 µM | > 100 µM | ≥ 100 µM | O=c1[nH]c(=O)n(Cc2cn(-c3ccccc3F)nn2)cc1Br | > 100 µM | – | 59.3 µM | – | –
25.4 µM | 12.6 µM | 4.47 µM | 9.82 µM | O=c1c(Br)cn(Cc2cn(-c3ccc(F)cc3)nn2)c(=O)n1Cc1cn(-c2ccc(F)cc2)nn1 | 6.87 µM | 4.57 µM | 0.07 µM | 4.78 µM | Activity (HepG2 [12]): 26.6%; inhibition [13]: inactive; Activity (HepG2 [14]): 0%; inhibition [15]: Active; Activity (HepG2 [16]): 72.9%; inhibition [17]: inactive; Activity (HepG2 [18]): 0.5%
7.41 µM | 6.13 µM | 3.62 µM | 5.63 µM | O=c1c(Br)cn(Cc2cn(-c3ccc(Cl)cc3)nn2)c(=O)n1Cc1cn(-c2ccc(Cl)cc2)nn1 | 5.92 µM | 7.1 µM | 0.37 µM | 3.82 µM | Activity (HepG2 [12]): 34.8%; inhibition [13]: Active; Activity (HepG2 [14]): 0%; inhibition [15]: Active; Activity (HepG2 [16]): 50%; inhibition [17]: Active; Activity (HepG2 [18]): 15.2%
64 µM | 72.9 µM | 68.9 µM | > 100 µM | O=c1[nH]c(=O)n(Cc2cn(-c3ccc(F)cc3)nn2)cc1Br | > 100 µM | – | 50.8 µM | – | –
95.8 µM | > 100 µM | 42.7 µM | > 100 µM | O=c1c(Br)cn(Cc2cn(-c3cc(Cl)cc(Cl)c3)nn2)c(=O)n1Cc1cn(-c2cc(Cl)cc(Cl)c2)nn1 | > 100 µM | – | 4.3 µM | – | –
40.9 µM | 33.3 µM | 19.1 µM | > 100 µM | O=c1[nH]c(=O)n(Cc2cn(-c3ccc(Cl)cc3)nn2)cc1Br | 39.5 µM | – | 6.7 µM | – | –
80.7 µM | 8.42 µM | 7.66 µM | 9.87 µM | O=c1[nH]c(=O)n(Cc2cn(-c3cc(Cl)cc(Cl)c3)nn2)cc1Br | 5.51 µM | – | 1.16 µM | – | –
